Here are results for four molecules from ChEMBL document CHEMBL1777764, “Synthesis and evaluation of 1-(1H-indol-3-yl)ethanamine derivatives as new antibacterial agents” (Bioorg Med Chem, 2011).

In brackets after ≈: the same amount, converted by molar mass.

In data set [1] the test system is Streptococcus pneumoniae. The experiment in a line: Antibacterial activity against Streptococcus pneumoniae ATCC 49619 after 18 hrs by broth microdilution method. Format: functional. The conditions noted are these: ATCC 49619, 18 h. The method in brief: (§1)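 MIC by broth microdilution per ISO 20776-1:2006 and CLSI M07-A8. Inoculum 10^6 cfu/ml in Mueller-Hinton broth […]. Compound serially diluted, final 2 to 128 ug/ml, duplicate rows, no-drug growth control. Read after 18 h at 37 °C as lowest concentration fully inhibiting visible growth. At least two experiments.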

The test system of data set [2] is Streptococcus pneumoniae. The experiment in a line: Antibacterial activity against Streptococcus pneumoniae ATCC 6303 after 18 hrs by broth microdilution method. Format: functional. The conditions noted are these: ATCC 6303, 18 h. Summed up:
as §1
(In general: Broth dilution looks for growth in wells or tubes with falling amounts of substance.)

The next data set concerns Streptococcus agalactiae. The experiment in a line: Antibacterial activity against Streptococcus agalactiae ATCC 12400 after 18 hrs by broth microdilution method. Format: functional. As to conditions: ATCC 12400, 18 h. The method in brief:
(§2)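 Broth microdilution following ISO 20776-1:2006 and CLSI M07-A8, in Mueller-Hinton broth. Inoculum was 10^6 cfu/ml, with compound serial dilutions spanning 2 to 128 ug/ml and a compound-free growth control well. Plates were incubated 18 h at 37 °C. MIC was the lowest concentration giving complete inhibition of visible growth. Each compound was tested at least twice.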

Another data set has as its system Streptococcus pyogenes. The experiment in a line: Antibacterial activity against Streptococcus pyogenes CIP 104226 after 18 hrs by broth microdilution method. Format: functional. As to conditions: CIP 104226, 18 h. The method in brief:
as §2

The next data set relates to Streptococcus mitis. The experiment in a line: Antibacterial activity against Streptococcus mitis CIP 103335 after 18 hrs by broth microdilution method. The conditions noted are these: CIP 103335, 18 h. Format: functional. The method in brief:
(§3)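 Broth microdilution following ISO 20776-1:2006 and CLSI M07-A8, in Mueller-Hinton broth […]. Inoculum was 10^6 cfu/ml, with compound serial dilutions spanning 2 to 128 ug/ml and a compound-free growth control well. Plates were read after 18 h at 37 °C. MIC was the lowest concentration with no visible growth. Each compound was tested at least twice.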

The next data set deals with Enterococcus faecium. The experiment in a line: Antibacterial activity against Enterococcus faecium CIP 54.32 after 18 hrs by broth microdilution method. Format: functional. As to conditions: CIP 54.32, 18 h. The method in brief:
as §2

Another data set has as its system Enterococcus faecalis. The data set is described as follows: Antibacterial activity against Enterococcus faecalis ATCC 29212 after 18 hrs by broth microdilution method. Format: functional. The conditions noted are these: ATCC 29212, 18 h. The method in brief: as §2
Another data set has as its system Haemophilus influenzae. The data set is described as follows: Antibacterial activity against Haemophilus influenzae ATCC 49766 after 18 hrs by broth microdilution method. Format: functional. The conditions noted are these: ATCC 49766, 18 h. Summed up:
as §3

Data set [3] relates to Staphylococcus aureus. The experiment in a line: Antibacterial activity against Staphylococcus aureus ATCC 25923 after 18 hrs by broth microdilution method. As to conditions: ATCC 25923, 18 h. Format: functional. Summed up:
(§4)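 MIC by broth microdilution per ISO 20776-1:2006 and CLSI M07-A8. Inoculum 10^6 cfu/ml in Mueller-Hinton broth with compound serially diluted, final concentrations 2 to 128 ug/ml, duplicate rows, no-drug growth control. Incubation 18 h at 37 °C. MIC taken as lowest concentration giving complete inhibition of visible growth. Each compound tested at least twice.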

For data set [4], the system named is Staphylococcus aureus. The data set is described as follows: Antibacterial activity against Staphylococcus aureus ATCC 29213 after 18 hrs by broth microdilution method. Format: functional. As to conditions: ATCC 29213, 18 h. The method in brief: as §4
The subject of data set [5] is Staphylococcus aureus. The experiment in a line: Antibacterial activity against Staphylococcus aureus ATCC 9144 after 18 hrs by broth microdilution method. Format: functional. As to conditions: ATCC 9144, 18 h. The method in brief:
as §4

The test system of data set [6] is Staphylococcus aureus. The data set is described as follows: Antibacterial activity against Staphylococcus aureus ATCC 6538 after 18 hrs by broth microdilution method. Format: functional. The conditions noted are these: ATCC 6538, 18 h. The method in brief:
as §4

In data set [7] the test system is Staphylococcus aureus. The data set is described as follows: Antibacterial activity against Staphylococcus aureus CIP 65.6 after 18 hrs by broth microdilution method. The conditions noted are these: CIP 65.6, 18 h. Format: functional. The method in brief:
as §4

For data set [8], the system named is Staphylococcus aureus. The experiment in a line: Antibacterial activity against Staphylococcus aureus CIP 103428 after 18 hrs by broth microdilution method. Format: functional. The conditions noted are these: CIP 103428, 18 h. Summed up:
as §4

Data set [9] deals with Staphylococcus aureus. The experiment in a line: Antibacterial activity against methicillin-resistant Staphylococcus aureus CIP 65.25 after 18 hrs by broth microdilution method. The conditions noted are these: CIP 65.25, 18 h. Format: functional. Summed up:
as §2

Data set [10] has as its system Staphylococcus aureus. The data set is described as follows: Antibacterial activity against methicillin-resistant Staphylococcus aureus ATCC 33592 after 18 hrs by broth microdilution method. The conditions noted are these: ATCC 33592, 18 h. Format: functional. The method in brief:
as §2

For data set [11], the system named is Staphylococcus aureus. The experiment in a line: Antibacterial activity against vancomycin intermediate Staphylococcus aureus […] after 18 hrs by broth microdilution method. Format: functional. Summed up: as §2
The test system of data set [12] is Staphylococcus epidermidis. The data set is described as follows: Antibacterial activity against Staphylococcus epidermidis ATCC 12228 after 18 hrs by broth microdilution method. Format: functional. The conditions noted are these: ATCC 12228, 18 h. The method in brief:
as §4

Data set [13] has as its system Staphylococcus epidermidis. The experiment in a line: Antibacterial activity against Staphylococcus epidermidis CIP 81.55 after 18 hrs by broth microdilution method. Format: functional. As to conditions: CIP 81.55, 18 h. Summed up: as §4
In data set [14] the test system is Staphylococcus epidermidis. The experiment in a line: Antibacterial activity against Staphylococcus epidermidis CIP 103627 after 18 hrs by broth microdilution method. Format: functional. The conditions noted are these: CIP 103627, 18 h. Summed up:
as §4

In the next data set the test system is Escherichia coli. The data set is described as follows: Antibacterial activity against Escherichia coli ATCC 25922 after 18 hrs by broth microdilution method. Format: functional. As to conditions: ATCC 25922, 18 h. Summed up:
as §2

The test system of data set [15] is KB. The experiment in a line: Cytotoxicity against human KB cells at 10 uM. Format: cell-based.
The subject of data set [16] is HCT-116. The data set is described as follows: Cytotoxicity against human HCT116 cells at 10 uM. Format: cell-based. As to conditions: hct-116, 10 µM.
Data set [17] deals with MRC5. The experiment in a line: Cytotoxicity against human MRC5 cells at 10 uM. Format: cell-based. As to conditions: mrc5, 10 µM.
Data set [18] concerns KB. The data set is described as follows: Cytotoxicity against human KB cells at 1 uM. Format: cell-based.
Data set [19] has as its system HCT-116. The experiment in a line: Cytotoxicity against human HCT116 cells at 1 uM. Format: cell-based. As to conditions: hct-116, 1 µM.
Data set [20] concerns MRC5. The data set is described as follows: Cytotoxicity against human MRC5 cells at 1 uM. Format: cell-based. The conditions noted are these: mrc5, 1 µM.
For another data set, the system named is Klebsiella pneumoniae. The data set is described as follows: microbe, parasite or virus in culture. As to conditions: ATCC 35657, 18 h.
In a further data set the test system is Enterobacter cloacae. The data set is described as follows: microbe, parasite or virus in culture. The conditions noted are these: ATCC 13047, 18 h.
The subject of the next data set is Serratia marcescens. The experiment in a line: microbe, parasite or virus in culture. As to conditions: CIP 103551, 18 h.
In the next data set the test system is Pseudomonas aeruginosa. The data set is described as follows: microbe, parasite or virus in culture. As to conditions: CIP 5933, 18 h.
A further data set deals with Acinetobacter baumannii. The experiment in a line: microbe, parasite or virus in culture. The conditions noted are these: ATCC 19606 = CIP 70.34 = JCM 6841, 18 h.

Regarding `CO/N=C(\C(=O)N[C@@H]1C(=O)N2C(C(=O)O)=C(COC(C)=O)CS[C@H]12)c1csc(N)n1` [CEFOTAXIME], the MIC with Streptococcus pneumoniae [1] amounted to 0.125 µg/mL (≈ 0.274 µM); with Streptococcus pneumoniae [2] it was 0.125 µg/mL (≈ 0.274 µM); against Streptococcus agalactiae, 0.016 µg/mL (≈ 0.0351 µM); against Streptococcus pyogenes, 0.016 µg/mL (≈ 0.0351 µM); with Streptococcus mitis it was 0.016 µg/mL (≈ 0.0351 µM); in the data set with Enterococcus faecium, 0.5 µg/mL (≈ 1.1 µM). The MIC was determined as 0.5 µg/mL (≈ 1.1 µM) against Enterococcus faecalis and 0.032 µg/mL (≈ 0.0703 µM) in the data set with Haemophilus influenzae.

With `Cl.Cl.NCC(NO)c1c[nH]c2cc(Br)ccc12` (stereo not given), the MIC in the data set with Staphylococcus aureus [3], in the data set on Staphylococcus aureus [4], with Staphylococcus aureus [5], in the data set on Staphylococcus aureus [6], in the data set on Staphylococcus aureus [7] and in the data set on Staphylococcus aureus [8] was 16 µg/mL in each case. The MIC (against Staphylococcus aureus [9]; in the data set on Staphylococcus aureus [10]; with Staphylococcus aureus [11]; in [12]; in data set [13]; in [14]) was 16 µg/mL throughout. The MIC in the data set on Streptococcus pneumoniae [1] was 64 µg/mL; in the data set on Streptococcus pneumoniae [2] it was 64 µg/mL; against Streptococcus agalactiae it was 128 µg/mL; in the data set on Streptococcus pyogenes, 128 µg/mL; against Streptococcus mitis, 128 µg/mL; against Enterococcus faecium, over 128 µg/mL. The MIC with Enterococcus faecalis is over 128 µg/mL; against Escherichia coli it was 32 µg/mL; in the data set with Klebsiella pneumoniae, 64 µg/mL; in the data set on Enterobacter cloacae it was 64 µg/mL; in the data set on Serratia marcescens, 64 µg/mL; against Pseudomonas aeruginosa, 64 µg/mL. For the same molecule, the MIC against Acinetobacter baumannii is 64 µg/mL. Further, the Activity result with KB [15], in the data set with HCT-116 [16], with MRC5 [17], in the data set with KB [18], in the data set with HCT-116 [19] and in the data set on MRC5 [20] was “Non-toxic” in each case.

With `CC(C)(C)OC(=O)NCC(c1c[nH]c2ccc(Br)cc12)N(O)Cc1ccccc1` (stereo not given), the MIC in the data set with Staphylococcus aureus [3], against Staphylococcus aureus [4], in the data set on Staphylococcus aureus [5], in the data set on Staphylococcus aureus [6], against Staphylococcus aureus [7] and in the data set with Staphylococcus aureus [8] was 8 µg/mL (≈ 17.4 µM) in each case. Moreover, the MIC was 16 µg/mL (≈ 34.8 µM) with Staphylococcus aureus [9]; 16 µg/mL (≈ 34.8 µM) against Staphylococcus aureus [10]; 8 µg/mL (≈ 17.4 µM) with Staphylococcus aureus [11]; 16 µg/mL (≈ 34.8 µM) in [12]; 16 µg/mL (≈ 34.8 µM) in data set [13]; 16 µg/mL (≈ 34.8 µM) in data set [14]. For the same molecule, the MIC against Streptococcus pneumoniae [1] and in the data set with Streptococcus pneumoniae [2] was 128 µg/mL (≈ 278 µM) in each case. Moreover, the Activity entry with KB [15], with HCT-116 [16], in the data set with MRC5 [17], in the data set with KB [18], with HCT-116 [19] and in the data set with MRC5 [20] was “Non-toxic” each time.

For the molecule `Cl.Cl.NCC(NO)c1c[nH]c2ccc(Br)cc12` (stereo not given), the MIC against Staphylococcus aureus [3], with Staphylococcus aureus [4], with Staphylococcus aureus [5], against Staphylococcus aureus [6], against Staphylococcus aureus [7] and against Staphylococcus aureus [8] was 16 µg/mL throughout. Moreover, the MIC came out at 16 µg/mL with Staphylococcus aureus [9]; 16 µg/mL against Staphylococcus aureus [10]; 16 µg/mL against Staphylococcus aureus [11]; 8 µg/mL in [12]; 8 µg/mL in data set [13]; 8 µg/mL in [14]. Further, the MIC against Streptococcus pneumoniae [1] is 64 µg/mL; with Streptococcus pneumoniae [2] it was 64 µg/mL; against Streptococcus agalactiae, 64 µg/mL; against Streptococcus pyogenes, 64 µg/mL; against Streptococcus mitis, 64 µg/mL; in the data set with Enterococcus faecium, 128 µg/mL. For the same molecule, the MIC was 128 µg/mL against Enterococcus faecalis; 16 µg/mL in the data set with Escherichia coli; 64 µg/mL in the data set on Klebsiella pneumoniae; 64 µg/mL against Enterobacter cloacae; 64 µg/mL against Serratia marcescens; 64 µg/mL in the data set on Pseudomonas aeruginosa. This molecule also came in with an MIC against Acinetobacter baumannii of 64 µg/mL. Further, the Activity entry in the data set on KB [15], in the data set with HCT-116 [16], with MRC5 [17], in the data set on KB [18], with HCT-116 [19] and in the data set on MRC5 [20] was “Non-toxic” in each case.
